Where a name gives a salt, the structure may show the parent alone. Calls of active or inactive are those of the source. The rule behind the calls is not given here.
Tests used:
Format in all cases: functional, cell-based
HT-29 = test: Cytotoxicity in human HT-29 cells assessed as reduction in cell viability incubated for 48 hrs by MTT assay; settings: HT-29, 48 h
How it was run: (§1)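 MTT viability. U251 and NCI-H1299 were grown in DMEM, the other lines in RPMI 1640, each with 10% FBS, penicillin and streptomycin, at 37 °C in 5% CO2. Cells were seeded in 96-well plates overnight and exposed to a range of concentrations. MTT (5 mg/mL) was added for 4 h, formazan was dissolved in DMSO and absorbance read at 570 nm. Three independent experiments.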

KB = test: Cytotoxicity in human KB cells assessed as reduction in cell viability incubated for 48 hrs by MTT assay; how it was run: as §1
A549 [1] = test: Cytotoxicity in human A549 cells assessed as reduction in cell viability incubated for 48 hrs by MTT assay; settings: A549, 48 h; how it was run: as §1
MCF7 = test: Cytotoxicity in human MCF7 cells assessed as reduction in cell viability incubated for 48 hrs by MTT assay; settings: MCF7, 48 h; how it was run: as §1
NCI-H1299 = test: Cytotoxicity in human NCI-H1299 cells assessed as reduction in cell viability incubated for 48 hrs by MTT assay; settings: NCI-H1299, 48 h; how it was run: as §1
SMMC-7721 = test: Cytotoxicity in human SMMC7721 cells assessed as reduction in cell viability incubated for 48 hrs by MTT assay; settings: SMMC-7721, 48 h; how it was run: as §1
HepG2 = test: Cytotoxicity in human HepG2 cells assessed as reduction in cell viability incubated for 48 hrs by MTT assay; settings: HepG2, 48 h
How it was run: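 MTT viability. Cells were seeded in 96-well plates overnight and exposed to a range of concentrations. MTT (5 mg/mL) was added for 4 h, formazan was dissolved in DMSO and absorbance read at 570 nm. Three independent experiments.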

U-251 = test: Cytotoxicity in human U251 cells assessed as reduction in cell viability incubated for 48 hrs by MTT assay; settings: U-251, 48 h; how it was run: as §1
SW-620 = test: Cytotoxicity in human SW620 cells assessed as reduction in cell viability incubated for 48 hrs by MTT assay; settings: SW-620, 48 h; how it was run: as §1
A549 [2] = test: Induction of cytoplasmic vacuolization in human A549 cells

Structure (SMILES)	IC50 (HT-29) [µM]	IC50 (KB) [µM]	IC50 (A549 [1]) [µM]	IC50 (MCF7) [µM]	IC50 (NCI-H1299) [µM]	IC50 (SMMC-7721) [µM]	IC50 (HepG2) [µM]	IC50 (U-251) [µM]	IC50 (SW-620) [µM]	Activity (A549 [2])
C=C(C)[C@H]1CC[C@@]2(C)Oc3cc(O)cc(CCc4ccccc4)c3[C@@H]1[C@H]2O	35.3	38	28	37	> 40	28.4	31.6	14.6	21.3	
O=C1C=Cc2c(O)cc(CCc3ccccc3O)cc2OC1	> 40	> 40	> 40	33.2	> 40	14.7	> 40	21.7	13.8	
CC1=CCc2c(O)cc(CCc3ccccc3O)cc2OC1	24.3	> 40	28.9	> 40	> 40	40	28.2	38.6	> 40	Active
CC1=CCc2c(O)cc(CCc3ccccc3)cc2OC1	> 40	> 40	> 40	> 40	> 40	> 40	> 40	> 40	> 40	
CC(C)=CCCC(C)(O)CCc1c(O)cc(O)cc1CCc1ccccc1 (racemic)	> 40	29.6	> 40	> 40	> 40	38.7	> 40	36.7	> 40	
CC(C)=CCC[C@@]1(C)C=Cc2c(CCc3ccccc3)cc(O)cc2O1	> 40	28.1	> 40	> 40	> 40	24.8	35	8.9	18.5	
C=C(C)[C@@H](O)CC/C(C)=C/Cc1c(O)cc(O)cc1CCc1ccccc1	29	17.2	25.5	28.9	> 40	29.5	22.2	> 40	19.7	Active
CC(C)=CCCC1(C)Oc2cc(O)cc(CCc3ccccc3)c2CC1O (racemic)	> 40	> 40	> 40	> 40	> 40	> 40	> 40	> 40	> 40	
COC(=O)c1c(CCc2ccccc2)cc(O)c2c1OC(C)(C)C(O)C2 (racemic)	> 40	> 40	> 40	> 40	> 40	> 40	> 40	> 40	> 40	
COC(=O)c1c(CCc2ccccc2)cc2c(c1O)CC(C(C)(C)O)O2 (racemic)	> 40	> 40	> 40	> 40	> 40	> 40	> 40	> 40	> 40	
C=C(C)C(O)Cc1c(O)cc(CCc2ccccc2)c(C(=O)OC)c1O (racemic)	29.6	> 40	36.6	37.9	> 40	9	34.9	8.7	22.2	
CC1=CC(=O)c2c(O)cc(CCc3ccccc3O)cc2OC1	> 40	> 40	> 40	> 40	> 40	> 40	> 40	> 40	> 40	
CC1(C)CCc2c(CCc3ccccc3)cc(O)cc2O1	> 40	> 40	> 40	> 40	> 40	> 40	> 40	> 40	> 40	Active
C=C(CCC=C(C)C)[C@H](O)Cc1c(O)cc(O)cc1CCc1ccccc1	19.8	16.8	26	18.7	> 40	15.8	20.4	9.1	15.2	
COc1cc(CCc2ccccc2)c2c(c1)OC(C)(C)CC2	> 40	> 40	> 40	> 40	> 40	> 40	> 40	26.1	> 40	
CC(C)=CCC/C(C)=C/Cc1c(O)cc(O)cc1CCc1ccccc1	> 40	25.7	> 40	> 40	> 40	24.5	36	9.3	25.6	
COC(=O)c1c(CCc2ccccc2)cc2c(c1O)CC(O)C(C)(C)O2 (racemic)	> 40	> 40	> 40	> 40	> 40	> 40	> 40	> 40	> 40	
CC(C)(O)[C@H]1CC[C@@]2(C)Oc3cc(O)cc(CCc4ccccc4)c3[C@@H]1[C@H]2O	> 40	> 40	> 40	> 40	> 40	> 40	> 40	> 40	> 40	
COc1cccc2c1C(=O)c1c(O)c3c(c(O)c1C2=O)C[C@@](O)(C(=O)CO)C[C@@H]3O[C@H]1C[C@H](N)[C@H](O)[C@H](C)O1 [DOXORUBICIN HYDROCHLORIDE]	3.8	3.2			0.8	0.8		2.9	1.2	
CC1(C)[C@@H]2c3c(CCc4ccccc4)cc(O)cc3O[C@]3(C)CC[C@H]1[C@H]23	> 10	16	9.8	20	7.5	13.5	13.1	25.6	10.4	Active

— ChEMBL document CHEMBL4339251, “Prenylated Bibenzyls from the Chinese Liverwort Radula constricta and Their Mitochondria-Derived Paraptotic Cytotoxic Activities” (J Nat Prod, 2019)
